Reference: the EternaBench riboswitch data

Test system: MS2 coat protein
Assay: apparent Kd, MS2 coat protein; higher = weaker binding; RNA-MaP array; FMN 200 µM where present
Summary of the method: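 Designs on Illumina sequencing-chip clusters, transcribed by stalled E. coli RNA polymerase, were exposed to SNAP-549-labelled MS2 coat protein in doubling steps from 0.7 or 1.5 nM up to 3 µM, without and then with constant ligand. The buffer held 100 mM Tris-HCl pH 7.5, 80 mM KCl, 4 mM MgCl2, BSA, DTT, yeast tRNA and Tween-20. Apparent Kd values are medians of filtered per-cluster binding-curve fits to green signal normalised to red-channel RNA signal and control-cluster median Fmax.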

[1] = designed as: OFF switch for flavin mononucleotide, no ligand
[2] = ligand present: flavin mononucleotide, designed as: OFF switch for flavin mononucleotide
[3] = designed as: ON switch for flavin mononucleotide, no ligand
[4] = ligand present: flavin mononucleotide, designed as: ON switch for flavin mononucleotide

Sequence | apparent Kd [1] [nM] | apparent Kd [2] [nM] | apparent Kd [3] [nM] | apparent Kd [4] [nM]
ACCUCACAUGAGGAUCACCCAUGUCAGGAUAUGUACCCGAUCAAGUCAGAGAUUGGGAGCAGAAGGGACUGCGG | 119 | 34.5 | – | –
ACCUCACAUGAGGAUCACCCAUGUUAGGAUAUAUAAUCGUCGGCCUAGGGCCGGAGAUAUAGAAGGAGCAUAAC | 16.9 | 19.7 | – | –
ACCUCACAUGAGGAUCACCCAUGUUAGGAUAUCUCGGCGCCCUGCAGGCAGUGGCACCAGAGAAGGAACGUGCA | 22.5 | 25.3 | – | –
ACCUGGAUAGGAUAUACAUGAGGAUCACCCAUGUGACUCAGGCCAGGGAAGUACUUCGGUAGAAGGGUCCAGUA | 18.2 | 20.7 | – | –
ACCUUACAUGAGGAUCACCCAUGUUAGGAUAUCUCGCCUGCGCAAUCACAGCGCAGGCAGAGAAGGGACGCGGG | 30.3 | 32.1 | – | –
ACGACUGUCAUAGGAUAUGGUUACAUGAGGAUCACCCAUGUCAAGGGUCUAACUAAGUAUAGCUACUAGAAGGAUGAUAGUCGA | 143 | 116 | – | –
ACGCUCAGAGGAUAUACAUGAGGAUCACCCAUGUGUUACCGAGGAGUACGGUCGUCACGUAGAAGGCUGGGUAA | 17.9 | 63.2 | – | –
ACGGAACAUGAGGAUCACCCAUGUAUCUGAAAUAUGGACUCACAGGAUAUUCAGAGUUGCCAAUCGGAGAAGGGUGACUCCAGA | – | – | 25.5 | 17.2
ACGGCAAUCACAGGAUAUGGUUACAUGAGGAUCACCCAUGUCAAGGGUCUAAUUAGGUAUAACUACCAGAAGGGUGAAGGCCUA | 74.4 | 105 | – | –
ACGUUUUAUGCAGGAUAUUGAAAUAUAUUUAAACAAGAAGGGCAAUACAUGAGGAUCACCCAUGUCAGCAUGGUAUUUAAGUUC | 43.9 | 45.4 | – | –
ACGUUUUUUGAGGAUAUGCGACGUUCCUUCGUCGUAGAAGGCGAUACAUGAGGAUCACCCAUGUUUAUGGGCAU | 119 | 137 | – | –
ACGUUUUUUGAGGAUAUGCGACGUUUUUUCGUCGUAGAAGGCGAUACAUGAGGAUCACCCAUGUUUAUGGGCAU | 126 | 174 | – | –
ACUAUACGAGGAUAUGCUGUCAGUACUCAGAGGUUAAUGUGACAUGAGGAUCACCCAUGUAGAAGGCGUUUACU | 34.2 | 23.8 | – | –
ACUAUACGAGGAUAUGCUGUCAGUACUCCGGAGUUAGUUUGACAUGAGGAUCACCCAUGUAGAAGGCGUUUACU | 40 | 30.3 | – | –
ACUCAGUCAGGAUAUCGUUAAUUUAAUUGUUUGUUUUAGUUCGAGAAGGGACAUGAGGAUCACCCAUGUACUCA | 25.3 | 51.2 | – | –
ACUCGACAUGAGGAUCACCCAUGUGAGGAUAUCGUUAUUUACUUUGUUUAUAGUAUCUCGAGAAGGCACAUUUG | 18.1 | 54.6 | – | –
ACUGUUAAGACAGGAUAUCGAUUAUAACCUCUAAAACAUGAGGAUCACCCAUGUAGUCCGUAUUGCGAGAAGGGUCAUUUUAGU | – | – | 295 | 233
ACUUACUGAGGAUAUACAUAGAUUUACAUGAGGAUCACCCAUGUUCCUCUAUGUAUAAAUGUAGAAGGCAGAAGUG | 22.4 | 120 | – | –
AGAAACUACGAGAAGGACAUAUGGUACUUCAGCUACAUGAGGAUCACCCAUGUAGGAUAUCGUAGUUUCAGGAUCGUGAGAUCA | 5.65 | 6.02 | – | –
AGAAACUACGAGAAGGACAUAUGGUACUUCAGUUACAUGAGGAUCACCCAUGUAGGAUAUCGUAGUUUCAGGAUCGUGAGAUCA | 22 | 169 | – | –
AGAAACUACGAGAAGGACAUAUGGUUCUUCAGAUACAUGAGGAUCACCCAUGUAGGAUAUCGUAGUUUCAGGAUCGUGAGAUCA | 6.51 | 9.68 | – | –
AGAAAGGCAGGAUAUACAUGAGGAUCACCCAUGUUAAGAGUGACGGAAACGUCACGAAGUAGAAGGGCCAAGAA | 21.1 | 18.7 | – | –
AGAAUAAACCAGAAGGCGUAGAUACAUGAGGAUCACCCAUGUAUACUUGCGAGGAUAUGGAUGAUUCAAGUGCGUUUCGUAGCA | – | – | 6.06 | 4.23
AGACCCAUGACAUGACAUGACAUGAGGAUCACCCAUGUUUACAAGGAUAUGUUGAUGAAACAUCAACAGAAGGUGUAAUGGGCU | 20.9 | 73.1 | – | –
AGACUUGCAGGAUAUACAUGAGGAUCACCCAUGUAUGUAAACUUAUGCGGUGUGACCUGUAGAAGGGUAGGCGU | 21.1 | 24.2 | – | –
AGAGAUACGCUCGUCGGACACCGACAUGAGGAUCACCCAUGUAGAAGGCGAUGCGCAACUCGCAUUGAGGAUAUAUAAUGCAGC | 6 | 5.74 | – | –
AGAGUGUGAGGAUAUAUGGUGAAGAUGAAGGGAUAGAAGGAGUAGAAGGUACAUGAGGAUCACCCAUGUUAGGA | 25.2 | 25.7 | – | –
AGAUAACACCAGAAGGACAUGAGGAUCACCCAUGUAGGAUAUGGGCAUCACUCGAGAAAGAAAAGACCAAAUGUACACGCGGUC | – | – | 91.7 | 9.27
